Each structure is given as a SMILES string. The source made the active and inactive calls. No cut-off for these calls is given here.

Our source for the Ki, inhibition and Ratio Ki values is ChEMBL document CHEMBL1152670, “Synthesis and in vitro evaluation of aspartate transcarbamoylase inhibitors” (Bioorg Med Chem, 2009).

A short description of test [1]: Inhibition of histidine-tagged Escherichia coli ATCase catalytic domain assessed as N-carbamoyl-L-aspartate formation by colorimetric assay. In a few lines: (§1)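 E. coli His-tagged C3 (catalytic subunit) ATCase, purified from pEK17/EK1104, at 75 ng/mL. Assay at room temperature in 0.1 M Tris-acetate pH 8.3 with 10 mM L-aspartate. […] N-carbamoyl-L-aspartate formation was read colorimetrically. Ki and inhibition mode were taken from the kinetics.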

For test [2], the system named is Escherichia coli. Kind of test: Inhibition of histidine-tagged Escherichia coli ATCase catalytic domain assessed as N-carbamoyl-L-aspartate formation at 0.5 to 6 uM by colorimetric assay. The procedure, abridged: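 E. coli His-tagged C3 ATCase catalytic subunit (75 ng/mL), purified from strain/plasmid pEK17/EK1104, run at room temperature in 0.1 M Tris-acetate pH 8.3 with 10 mM L-aspartate. N-carbamoyl-L-aspartate formation read colorimetrically. […] Ki and inhibition mode derived from these kinetics.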

In test [3] the test system is Escherichia coli. Kind of test: Ratio of compound Ki to N-phosphonacetyl-L-aspartate Ki for histidine-tagged Escherichia coli ATCase catalytic domain.
For test [4], the system named is Escherichia coli. Description: Ratio of compound Ki to (2S)-2-(2-(hydroxy(hydroxymethyl)phosphoryl)acetamido)succinic acid Ki for histidine-tagged Escherichia coli ATCase catalytic domain.
Test [5] can be described thus: Uncompetitive inhibition of histidine-tagged Escherichia coli ATCase catalytic domain assessed as N-carbamoyl-L-aspartate formation by colorimetric assay. In a few lines: as §1

What is called Ki is a dissociation constant, usually derived from enzyme kinetics or from competition with a known ligand. For the molecule `O=C(O)C[C@@H](C(=O)O)N1CCP(=O)(O)CC1`, the inhibitory constant (Ki) entry in test [1] is on record as “Not Active”.
With `O=C(O)C[C@H](NC(=O)CC(C(=O)O)C(=O)O)C(=O)O`, the inhibition entry in the test with Escherichia coli [2] was “inactive”.
As for `O=C(O)C[C@H](NC(=O)CP(=O)(O)CC(=O)O)C(=O)O`, in test [1] (read-out: Ki), the Ki amounted to 3.6 µM. The Ratio Ki in the test on Escherichia coli [3] was found to be 225.
As to `O=C(O)C[C@H](NC(=O)OCP(=O)(O)O)C(=O)O`, the Ki entry in test [1] was “Not Active”.
`O=C(O)C[C@H](NC(=O)CP(=O)(O)O)C(=O)O` [PALA]: the Ki in test [1] (read-out: Ki) came to 0.016 µM.
On to `O=C(O)CCC(=O)N[C@@H](CC(=O)O)C(=O)O`, for which the inhibition result in the test with Escherichia coli [2] is “inactive”.
On to `O=C(O)C[C@@H](C(=O)O)N1CP(=O)(O)CC1=O`, for which the Ki entry in test [1] is “Not Active”.
For the molecule `O=C(O)CC(=O)N[C@@H](CC(=O)O)C(=O)O`, the inhibition result in the test with Escherichia coli [2] was “inactive”.
On to `O=C(O)C[C@H](NC(=O)C[PH](=O)O)C(=O)O`, for which the inhibition constant (Ki) in test [1] (read-out: Ki) is 0.42 µM. In addition, in the test on Escherichia coli [3], the Ratio Ki stood at 26.
As for `O=C(O)C[C@H](NC(=O)COP(=O)(O)O)C(=O)O`, the Ki in test [1] (read-out: Ki) amounted to 0.21 µM. In the test on Escherichia coli [3], the Ratio Ki was 13.
`O=C(O)C[C@@H](C(=O)O)N1CCP(=O)(O)CC1=O`: the inhibitory constant (Ki) in test [1] (read-out: Ki) stood at 1 µM. In addition, the Ratio Ki in the test with Escherichia coli [3] was 63.
With `O=C(O)C[C@H](NC(=O)CP(=O)(O)CCO)C(=O)O`, the values for the Ratio Ki in the test on Escherichia coli [4] and in the test with Escherichia coli [3] were 13 and 156, respectively. For the same molecule, the Ki in test [5] was 2.5 µM.
Take `O=C(O)C[C@H](NC(=O)NCP(=O)(O)O)C(=O)O`: the Ki in test [1] (read-out: Ki) amounted to 2.1 µM. In the test with Escherichia coli [3], the Ratio Ki was 131.
In the case of `O=C(O)C[C@H](NC(=O)C[PH](=O)CO)C(=O)O` (some centres not stated), the Ki in test [1] (read-out: Ki) is 0.19 µM. In the test with Escherichia coli [3], the Ratio Ki was determined as 12.
